Results reported in ChEMBL document CHEMBL1157020, “Antihyperglycemic activity of naphthylchalcones” (2010).
Active and inactive are the calls of the source. No cut-off for these calls is given here.

Experiments:
[1] = test system: Rattus norvegicus; test: Antidiabetic activity in hyperglycemic normal Wistar rat assessed as reduction of serum glucose level at 10 mg/kg, po up to 180 mins by glucose oxidase method; assay type: functional, organism-based; set-up: dose 10 mg/kg
Method in brief: (§1)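 Male Wistar rats (180–210 g), fasted 16 h, given glucose 4 g/kg (8.9 M) plus compound 10 mg/kg in corn oil by oral gavage (0.5 mL); vehicle-treated and glucose-only controls. Tail-vein blood centrifuged, serum glucose by glucose oxidase before and at 15, 30, 60, 180 min. Lowering expressed versus hyperglycemic control; mean ± S.E.M., n = 8.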

[2] = test system: Rattus norvegicus; test: Antidiabetic activity in hyperglycemic normal Wistar rat assessed as reduction of serum glucose level at 10 mg/kg, po after 15 mins by glucose oxidase method relative to control; assay type: functional; set-up: scale not given: the % may be the effect or the level left; method in brief: as §1
[3] = test system: Rattus norvegicus; test: Antidiabetic activity in hyperglycemic normal Wistar rat assessed as reduction of serum glucose level at 10 mg/kg, po after 30 mins by glucose oxidase method relative to control; assay type: functional; set-up: scale not given: the % may be the effect or the level left; method in brief: as §1
[4] = test system: Rattus norvegicus; test: Antidiabetic activity in hyperglycemic normal Wistar rat assessed as potentiation of glucose-induced serum insulin level at 10 mg/kg, po after 30 mins by ELISA relative control; assay type: functional
Method in brief: (§2)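 Male Wistar rats (180–210 g), fasted 16 h, orally loaded with glucose 4 g/kg plus compound 10 mg/kg in corn oil by gavage; euglycemic and hyperglycemic control groups. Serum insulin by rat insulin ELISA (range 0.2–10 ng/mL; intra/inter-assay CV 3.22/6.95), absorbance 450 nm against standard curve. Increase versus hyperglycemic control at matched times; mean ± SEM, n = 8.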

[5] = test system: Rattus norvegicus; test: Antidiabetic activity in hyperglycemic normal Wistar rat assessed as potentiation of glucose-induced serum insulin level at 10 mg/kg, po after 60 mins by ELISA relative control; assay type: functional; method in brief: as §2
[6] = test system: Rattus norvegicus; test: Antidiabetic activity in hyperglycemic normal Wistar rat assessed as potentiation of glucose-induced serum insulin level at 10 mg/kg, po by ELISA relative control; assay type: functional, organism-based; set-up: dose 10 mg/kg; method in brief: as §2
[7] = test system: Rattus norvegicus; test: Antidiabetic activity in hyperglycemic normal Wistar rat assessed as reduction of serum glucose level at 10 mg/kg, po after 60 mins by glucose oxidase method relative to control; assay type: functional; set-up: scale not given: the % may be the effect or the level left; method in brief: as §1

SMILES	Activity [1]	Activity [2]	Activity [3]	further results
O=C(/C=C/c1ccc([N+](=O)[O-])cc1)c1ccc2ccccc2c1	inactive			
O=C(/C=C/c1ccc2ccccc2c1)c1ccccc1	inactive			
O=C(/C=C/c1cccc2ccccc12)c1cccc([N+](=O)[O-])c1		18%	32%	
O=C(/C=C/c1cccc([N+](=O)[O-])c1)c1ccc2ccccc2c1	Active			Activity [4]: 48%; Activity [5]: 88%; Activity [6]: Dose-dependent effect
O=C(/C=C/c1ccc2ccccc2c1)c1ccc2ccccc2c1	inactive			
O=C(/C=C/c1ccc2ccccc2c1)c1ccccc1[N+](=O)[O-]	inactive			
O=C(/C=C/c1ccc2ccccc2c1)c1cccc([N+](=O)[O-])c1		24%	25%	Activity [7]: 14%
O=C(/C=C/c1cccc2ccccc12)c1ccc([N+](=O)[O-])cc1		17%	21%	
O=C(/C=C/c1ccc2ccccc2c1)c1ccc([N+](=O)[O-])cc1		22%	25%	Activity [7]: 19%; Activity [4]: 27%; Activity [5]: 104%; Activity [6]: Dose-dependent effect
